Compounds with a hit are over-represented: about 2.9% of the library has one in this group of screens.
M18AAP inhibitor: PfM18AAP enzyme inhibition; recombinant PfM18AAP, H-Glu-NHMec fluorogenic cleavage; inhibition, % at 7.35 µM; 290,000 compounds, 1.2% hits;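 active = inhibition above the campaign mean inhibition over all tested compounds plus 3 SD, cut at about 28% in these data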;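 also: 0% = plate median of test compound wells and 100% = 2 mM ZnCl2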
Apaf1 inhib: human Apaf-1 inhibition. 330,000 compounds, 0.71% hits. O14727. reconstituted apoptosome caspase-3 activity, DEVD-Rh110 fluorescence. inhibition, % at 20 µM; active = inhibition of at least 40% at 20 µM;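 also: plate controls were DMSO wells for no effect and DEVD-CHO caspase inhibitor wells for full effect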
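Material: biochemical Apaf-1 apoptosome reconstitution. Medium: Hepes buffer, pH 7.5. Also added: cytochrome c activation, bis-DEVD rhodamine 110 substrate. Timing: 30 min compound preincubation, 50 min activation, room temperature. Measured by: rhodamine 110 fluorescence at Ex 480/Em 540 nm.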
UBC13 polyUb: inhibitors of human UBC13 polyubiquitin chain formation; P61088; TR-FRET; inhibition, % at 20 µM; 330,000 compounds, 0.47% hits; in the data active = inhibition above about 45%, passing the limit was not always enough
Target sequence (P61088 whole entry, looked up): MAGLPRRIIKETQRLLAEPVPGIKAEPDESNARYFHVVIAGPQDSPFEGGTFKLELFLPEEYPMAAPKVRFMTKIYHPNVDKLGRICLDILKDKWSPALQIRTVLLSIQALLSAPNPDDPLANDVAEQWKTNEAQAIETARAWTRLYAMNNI
ZTA DNA inh: blocks Epstein-Barr virus ZTA, an EBNA-1 counter-screen; AID 2234; 320,000 compounds, 0.15% hits; inhibition, % at 11 µM; ZTA-DNA binding, fluorescence polarization; P03206; in the data active = inhibition above about 33%
Target sequence (P03206 whole entry, looked up): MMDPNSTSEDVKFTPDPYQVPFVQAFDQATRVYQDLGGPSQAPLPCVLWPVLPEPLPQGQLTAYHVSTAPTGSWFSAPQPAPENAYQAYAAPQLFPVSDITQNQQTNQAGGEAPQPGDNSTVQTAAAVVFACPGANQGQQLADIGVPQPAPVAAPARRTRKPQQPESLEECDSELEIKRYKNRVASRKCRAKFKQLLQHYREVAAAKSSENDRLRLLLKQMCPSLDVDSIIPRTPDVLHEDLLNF
EBNA-1 inh: blocks EBNA-1 binding to DNA; inhibition, % at 14.8 µM; 300,000 compounds, 0.34% hits; EBNA-1 DNA binding, fluorescence polarization; in the data active = inhibition above about 28%
PfGluPho inh: PfG6PD (Plasmodium falciparum) enzyme inhibition | 350,000 compounds, 0.78% hits | inhibition, % at 20 µM | PfGluPho enzyme, NADPH resazurin-diaphorase fluorescence | AID 504690;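 active = inhibition reaching at least a set limit at 20 µM in the primary screen, cut at about 59% in these data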;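 also: 0% = DMSO wells with substrate and 100% = DMSO wells lacking glucose-6-phosphate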
Casp3 UBC13 ctr: inhibits human caspase-3 in UBC13 counter-screen. shares compounds with UBC13 polyUb. Recombinant caspase-3, Caspase-Glo 3/7 luminescence, 60 min. inhibition, % at 20 µM. 1,400 compounds, 4% hits. AID 488856;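 active = mean inhibition across replicates above about 26%, limit read from the data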;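 also: plate controls were DMSO with caspase-3 for no effect and DMSO wells lacking enzyme for full effect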
UBC13 confirm: human UBC13 polyubiquitin inhibition, confirmed. shares compounds with UBC13 polyUb. UBC13 polyubiquitination, TR-FRET, biochemical. inhibition, % at 10 µM. 1,400 compounds, 68% hits; in the data active = inhibition above about 45%
Apaf-1 inh conf2: Apaf-1 inhibition, single-dose confirmed; shares compounds with Apaf1 inhib; reconstituted apoptosome, caspase-3 DEVD-Rh110 fluorescence; 1,800 compounds, 25% hits; inhibition, % at 20 µM;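 active = mean inhibition of at least 40% at 20 µM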;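 also: plate controls were DMSO wells for no effect and DEVD-CHO caspase inhibitor control wells for full effect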
Rh110 interf inh: Rh110 signal interference in Apaf-1 inhibitor counter-screen; shares compounds with Apaf1 inhib; AID 504615; 1,800 tested, under 10 active; Rh110 fluorescence interference, quenched caspase reaction; activation (fluorescence interference), % at 20 µM;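 active = signal rise of 40% or more at 20 µM, treated as a fluorescence artifact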
Apaf1 inh interf: shows fluorescence interference in the Apaf-1 inhibitor assay format. shares compounds with Apaf1 inhib. fluorescence interference counterscreen, Apaf-1 assay format. IC50, µM. 460 tested, under 10 active. AID 588538; call rule not given here
Starred values were filed as active, the others as inactive; x = no result given.

SMILES	M18AAP inhibitor	Apaf1 inhib	UBC13 polyUb	ZTA DNA inh	EBNA-1 inh	PfGluPho inh	Casp3 UBC13 ctr	UBC13 confirm	Apaf-1 inh conf2	Rh110 interf inh	others
Cc1ccc(S(=O)(=O)NNc2c3ccccc3nc3ccc(Cl)cc23)cc1	x	x	x	x	x	31	x	x	x	x
COc1ccc(S(=O)(=O)Oc2ccc3cccc(N)c3c2)cc1	x	88*	-89	-15	-7	34	x	x	13	13
CC[C@@H](C)[C@@H]1CN([C@@H](CN2CCC[C@H]2CN2C(N)=NC[C@H]2CC(C)C)C(C)C)C(=N)N1CCc1ccc(Cl)c(Cl)c1	x	63*	73*	x	x	8	3	86*	23	14
CCOC(=O)C1=CNS(=O)(=O)NC1c1ccc(C(=O)OC)cc1 (stereo unspecified)	x	5	x	x	x	4	x	x	x	x
C=CCn1c(=O)c(C(=O)Nc2cccnc2)c(O)c2ccccc21	2	3	10	-12	11	-12	x	x	x	x
COc1cc2nc(N3CCNCC3)nc(N)c2cc1OC	-3	61*	107*	16	14	32	-1	118*	66*	4	Apaf1 inh interf=>100
CCOc1ccccc1NC(=O)COc1cccnc1[N+](=O)[O-]	x	-3	51*	x	x	9	3	38	x	x
COc1ccccc1Nc1ncnc2nc[nH]c12	2	-3	15	-20	7	0	x	x	x	x
CCOC(=O)N1CCN(S(=O)(=O)c2ccc(C(=O)N(CCN(C)C)c3nc4ccc(CC)cc4s3)cc2)CC1	1	4	13	4	-3	-10	x	x	x	x
COc1cccc(-c2sc3ccccc3c2-c2ccc(OCCN3CCCCC3)cc2)c1	x	64*	69*	x	x	13	-2	62*	8	14
Cc1ccc(NC(=O)CN(C)C(=O)c2ccc3[nH]c4c(c3c2)CC(C)CC4)cc1 (stereo unspecified)	x	59*	66*	1	x	18	-2	48*	45*	4	Apaf1 inh interf=>100
CCN(Cc1ccccc1)S(=O)(=O)c1ccc(C(=O)N(CCCN(C)C)c2nc3cc(C)cc(C)c3s2)cc1	x	42*	74*	-17	-1	12	-3	109*	20	6
O=C1CCCCc2cc(O)c(O)cc21	x	x	x	x	x	-19	x	x	x	x
CCCCCc1cc(=O)oc2c(C(CCN3CCCC(C)C3)c3ccc(OC)cc3)c(OC)cc(OC)c12 (stereo unspecified)	x	66*	65*	-12	-1	18	2	53*	34	16
COc1cccc(-c2sc3ccccc3c2-c2ccc(OCCN3CCCC3)cc2)c1	x	71*	84*	x	x	6	-4	68*	25	14
CCC[C@@H](CN1CCC[C@H]1CN1C(N)=NC[C@H]1CC(C)C)N1C[C@@H]([C@H](C)CC)N(CCc2ccc(Cl)c(Cl)c2)C1=N	x	64*	82*	x	x	12	-4	80*	14	5
Cc1cc(C)cc(Nc2nc(-c3ccc(S(=O)(=O)N4CCCC4)cc3)cs2)c1	13	3	-11	5	-7	56	x	x	x	x
COc1ccccc1CN(C)C(=O)c1ccc(S(=O)(=O)NCc2ccco2)cc1	x	-3	1	-3	x	-9	x	x	x	x
NC(=O)c1cccc(CC(=O)c2ccccc2)c1	2	-19	2	-4	6	-8	x	x	x	x
COc1cc(OC)cc(C(=O)Nc2ccc(-n3cnnn3)c(C)c2)c1	-1	-21	5	-4	-3	52	x	x	x	x

From PubChem BioAssay
